Laboratory results published in ChEMBL document CHEMBL4052653, “Discovery of Novel and Potent Stearoyl Coenzyme A Desaturase 1 (SCD1) Inhibitors as Anticancer Agents” (Bioorg Med Chem, 2017).
Active and inactive are the calls of the source. No cut-off for these calls is given here.

Tests used:
Stearoyl-CoA desaturase [1] = molecular target: T1, Stearoyl-CoA desaturase (Homo sapiens, UniProt O00767); assay: Displacement of (5-(6-(10H-spiro(1-benzofuran-3,30-pyrrolidin)-10-yl)pyridazin-3-yl)-1,2,4-oxadiazol-3-yl)[3H2]methanol from SCD1 in human liver microsomes after 120 mins TopCount liquid scintillation counting method
T1 sequence (O00767 whole entry): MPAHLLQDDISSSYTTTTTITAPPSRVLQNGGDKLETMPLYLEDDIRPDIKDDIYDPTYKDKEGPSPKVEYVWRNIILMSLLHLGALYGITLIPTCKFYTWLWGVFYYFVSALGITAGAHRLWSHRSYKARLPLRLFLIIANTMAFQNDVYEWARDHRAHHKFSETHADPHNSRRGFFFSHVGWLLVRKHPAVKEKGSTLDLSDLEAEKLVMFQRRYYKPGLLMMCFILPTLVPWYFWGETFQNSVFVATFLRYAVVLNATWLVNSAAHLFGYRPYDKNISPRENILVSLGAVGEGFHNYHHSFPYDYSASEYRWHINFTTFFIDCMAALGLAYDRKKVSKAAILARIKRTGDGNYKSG
Summary of the method: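 Human SCD1 liver microsomes incubated 120 min with 3.0 nM [3H]-ligand and test compound over a range of concentrations. Bound ligand collected on PEI-pretreated GF/B filters, washed five times, counted by scintillation. Controls: DMSO (100%) and 10 µM unlabeled reference ligand (0%). IC50 from a three-parameter logistic fit.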

[2] = Stability in mouse liver microsomes; assay type: ADME, microsome; settings: read-out: Stability
HCT-116 = assay: Growth inhibition of human HCT116 cells after 72 hrs by CellTiter-Glo luminescence assay; assay type: functional; settings: HCT-116, 72 h
Summary of the method: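 HCT116 cells seeded at 9 × 10^2 cells/well and cultured 24 h. Compounds diluted in growth medium to final concentrations and added. Proliferation read by CellTiter-Glo luminescence after 72 h.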

Stearoyl-CoA desaturase [3] = molecular target: T1, Stearoyl-CoA desaturase; assay: Inhibition of SCD1 (unknown origin)
[4] = Mean residence time in mouse at 1 mg/kg, po administered as cassette dose; assay type: ADME, organism-based; settings: in vivo
Summary of the method: (§1)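 Mouse cassette-dosing PK: 0.1 mg/kg iv and 1 mg/kg po. Total clearance given in […]. AUC (ng·h/mL) and MRT (h) taken after the oral dose.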

Mus musculus [5] = assay: AUC in mouse at 1 mg/kg, po administered as cassette dose; assay type: ADME, organism-based; settings: in vivo; summary of the method: as §1
[6] = Mean residence time in po dosed mouse administered as cassette dose; assay type: ADME, organism-based; settings: in vivo; summary of the method: as §1
[7] = Total clearance in mouse at 0.1 mg/kg, iv or 1 mg/kg, po administered as cassette dose; assay type: ADME, organism-based; settings: in vivo; summary of the method: as §1
[8] = AUC in po dosed mouse administered as cassette dose; assay type: ADME, organism-based; settings: in vivo; summary of the method: as §1
[9] = Fraction unbound in mouse plasma; assay type: ADME, cell-free
[10] = Stability in human liver microsomes; assay type: ADME, microsome; settings: read-out: Stability
Mus musculus [11] = assay: Toxicity in athymic BALB/cA Jc1-nu/nu mouse at 1 mg/kg, po bid administered for 28 days; assay type: organism-based; settings: in vivo, 672 h
Mus musculus [12] = assay: In-vivo inhibition of SCD1 in athymic nude mouse xenografted with human HCT116 cells assessed as decrease in desaturation index of phosphatidylcholine at 0.3 to 30 mg/kg, po bid measured after 16 hrs by LC/MS analysis; assay type: functional, organism-based
Summary of the method: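 Nude mice bearing HCT116 xenografts of about 200 mm3, randomized. Oral dosing at 0.3, 3 and 30 mg/kg bid in 0.5% methylcellulose. Tumors collected 16 h after two doses and homogenized in isopropanol. Lipids analyzed by LC/Orbitrap MS. DI taken as the ratio PC C36:3/PC C36:0. Statistics by Williams' test.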

786-0 = assay: Antitumor activity against human 786-O cells xenografted in athymic BALB/cA Jc1-nu/nu mouse assessed as tumor growth inhibition at 1 mg/kg, po bid administered for 28 days measured twice per week; assay type: functional
Summary of the method: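 Female BALB/c nu/nu mice, 7 weeks old, inoculated subcutaneously in the flank with 3.0 × 10^6 786-O cells (1:1 with Matrigel). Randomized at mean tumor volume of about 130 mm3, n = 8/group. Dosed orally at 1 mg/kg bid, or with 0.5% methylcellulose vehicle, for 28 days at 10 mL/kg. Calipers used twice weekly, volume = W²×L/2. T/C taken at Day 28; Student's t-test.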

| Structure (SMILES) | IC50 (Stearoyl-CoA desaturase [1]) | microsomal CLint [2] | GI50 (HCT-116) | microsomal CLint [10] | also measured |
| --- | --- | --- | --- | --- | --- |
| N#CC1(c2ccc(OC(F)(F)F)cc2)CCN(c2ccc(-c3nc(CO)no3)nn2)CC1 | 11 nM | 35 µL/min/mg | 32 nM |  |  |
| OCc1noc(-c2ccc(N3CCC4(COc5ccccc54)C3)nn2)n1 (stereo unspecified) |  |  |  |  | IC50 (Stearoyl-CoA desaturase [3]): 4.6 nM; MRT [4]: 2.3 h; AUC (Mus musculus [5]): 299 ng·h/mL |
| N#CC1(c2ccccc2)CCN(c2ccc(-c3nc(CO)no3)nn2)CC1 | 190 nM |  | 530 nM |  |  |
| OCc1nnc(-c2ccc(N3CCC(c4ccc(C(F)(F)F)cc4)(C(F)(F)F)CC3)nn2)s1 | 2.5 nM | 1 µL/min/mg | 1.1 nM |  | MRT [6]: 4.1 h; clearance [7]: 15.9 mL/min/kg; AUC [8]: 1190 ng·h/mL; fraction unbound [9]: 0.03 |
| N#CC1(c2ccc(Cl)cc2)CCN(c2ccc(-c3nc(CO)no3)nn2)CC1 | 20 nM | 39 µL/min/mg | 110 nM |  |  |
| OCc1noc(-c2ccc(N3CCC(c4ccccc4)(C(F)(F)F)CC3)nn2)n1 | 38 nM |  | 39 nM |  |  |
| N#CC1(c2ccc(C(F)(F)F)cc2)CCN(c2ccc(-c3nc(CO)no3)nn2)CC1 | 27 nM | 33 µL/min/mg | 39 nM | 2 µL/min/mg |  |
| NC1(c2ccccc2)CCN(c2ccc(-c3nc(CO)no3)nn2)CC1 | 220 nM |  | 530 nM |  |  |
| OCc1noc(-c2ccc(N3CCC(c4ccc(C(F)(F)F)cc4)(C(F)(F)F)CC3)nn2)n1 | 2.3 nM | 19 µL/min/mg | 1.3 nM | 20 µL/min/mg | MRT [6]: 3.2 h; clearance [7]: 15.4 mL/min/kg; AUC [8]: 432 ng·h/mL; fraction unbound [9]: 0.05 |
| OCc1nnc(-c2ccc(N3CCC(c4ccc(C(F)(F)F)cc4)(C(F)(F)F)CC3)nn2)o1 | 4.7 nM | 33 µL/min/mg | 2.7 nM | 14 µL/min/mg | MRT [6]: 4.2 h; Activity (Mus musculus [11]): Non-Toxic; clearance [7]: 5.17 mL/min/kg; AUC [8]: 3760 ng·h/mL; inhibition (Mus musculus [12]): Active; T/C (786-0): 32.8%; fraction unbound [9]: 0.07 |
| OCc1noc(-c2ccc(N3CCC(O)(c4ccccc4)CC3)nn2)n1 | 130 nM |  | > 1000 nM |  |  |
| N#CC1(c2cccc(Cl)c2)CCN(c2ccc(-c3nc(CO)no3)nn2)CC1 | 15 nM |  | 200 nM |  |  |
| N#CC1(c2ccc(S(F)(F)(F)(F)F)cc2)CCN(c2ccc(-c3nc(CO)no3)nn2)CC1 | 9.5 nM | 24 µL/min/mg | 8.4 nM | 7 µL/min/mg |  |
| OCc1nsc(-c2ccc(N3CCC(c4ccc(C(F)(F)F)cc4)(C(F)(F)F)CC3)nn2)n1 | 1.2 nM |  | 1.3 nM | 10 µL/min/mg | MRT [6]: 4.2 h; clearance [7]: 8.23 mL/min/kg; AUC [8]: 1820 ng·h/mL; fraction unbound [9]: 0.01 |
| COC1(c2ccccc2)CCN(c2ccc(-c3nc(CO)no3)nn2)CC1 | 110 nM |  | 410 nM |  |  |
| N#CC1(c2ccccc2Cl)CCN(c2ccc(-c3nc(CO)no3)nn2)CC1 | 80 nM |  | 240 nM |  |  |
| N#CC1(c2ccc([N+](=O)[O-])cc2)CCN(c2ccc(-c3nc(CO)no3)nn2)CC1 | 100 nM | 11 µL/min/mg | 170 nM | 6 µL/min/mg |  |
| CC(C)(C)c1ccc(C2(C#N)CCN(c3ccc(-c4nc(CO)no4)nn3)CC2)cc1 | 21 nM | 119 µL/min/mg | 37 nM |  |  |
